Calls of active or inactive are those of the source. The rule behind the calls is not given here.

Holding throughout (format): functional, cell-based
Test [1] relates to C2C12. The test can be described thus: Inhibition of serum withdrawal-induced cell differentiation in mouse C2C12 cells assessed as myosin heavy chain expression.
For test [2], the system named is RD. The test can be described thus: Inhibition of anchorage-independent growth in human RD cells at 10 uM. The procedure, abridged: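 Human RD embryonal rhabdomyosarcoma cells were treated and scored for anchorage-independent growth on soft agar.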
Test [3] deals with C2C12. The test can be described thus: Induction of cell differentiation in mouse C2C12 cells assessed as myosin heavy chain expression at 1 uM. Put shortly: (§1)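 Mouse C2C12 myoblasts were treated with statin. Differentiation was read as myosin heavy chain expression by immunofluorescence.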
Test [4] relates to RD. The test can be described thus: Induction of cell differentiation of human RD cells assessed as troponin expression after 4 days by immunofluorescence method. The procedure, abridged: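 Human RD embryonal rhabdomyosarcoma cells were treated in normal growth medium for four days, then scored for differentiation.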
Test [5] relates to C2C12. The test can be described thus: Induction of cell differentiation in mouse C2C12 cells assessed as myosin heavy chain expression at 5 uM. The procedure, abridged:
as §1

The subject of test [6] is C2C12. The test can be described thus: Induction of cell differentiation in mouse C2C12 cells assessed as myosin heavy chain expression at 10 uM in presence of 250 uM cholesterol.
The subject of test [7] is C2C12. The test can be described thus: Induction of cell differentiation in mouse C2C12 cells assessed as myosin heavy chain expression at 10 uM. Put shortly: as §1
Test [8] has as its system C2C12. The test can be described thus: Inhibition of shATP citrate lyase-induced cell differentiation in mouse C2C12 assessed as myosin heavy chain expression at 100 nM.

Regarding `CC(C)CCC[C@@H](C)[C@H]1CC[C@H]2[C@@H]3CC=C4C[C@@H](O)CC[C@]4(C)[C@H]3CC[C@]12C`, the inhibition entry in the test on C2C12 [1] is “Active”.

For `CC(C)n1c(/C=C/C(O)CC(O)CC(=O)O)c(-c2ccc(F)cc2)c2ccccc21` (centres undefined), the inhibition result in the test on RD [2] was “Active”. The outcome in the test with C2C12 [3] and with RD [4] was Active.

For the compound `CC(C)c1c(C(=O)Nc2ccccc2)c(-c2ccccc2)c(-c2ccc(F)cc2)n1CC[C@@H](O)C[C@@H](O)CC(=O)O`, in the test on C2C12 [3], the result was Active.

For the compound `CC[C@H](C)C(=O)O[C@H]1C[C@H](O)C=C2C=C[C@H](C)[C@H](CC[C@@H](O)C[C@@H](O)CC(=O)O)[C@H]21`, the result with C2C12 [5], in the test on C2C12 [6] and in the test on C2C12 [7] was Active.

For the compound `CC(/C=C/C(=O)NO)=C\[C@@H](C)C(=O)c1ccc(N(C)C)cc1`, the inhibition entry with C2C12 [8] was “Active”.
